# Measurements reported in ChEMBL document CHEMBL1649528 (Antimicrob Agents Chemother, 2009).
# What was measured:
# West Nile virus [1] = assay: Antiviral activity against West Nile virus infected in CyPA-deficient human Huh7.5 cells assessed as decrease in viral replication at 4 uM after 24 hrs by luciferase reporter gene assay; format: functional; settings: Huh-7, 24 h
# How it was run: (§1)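 Huh-7.5 shRNA lines (CyPA knockdown sh-A and control sh-Fluc; puromycin 1 μg/ml) seeded at 2 × 10⁴/well and infected 24 h later with WNV VLP at 1 FFU/cell. Cs (0, 4 or 8 μM) or 1% ethanol added at once. Luciferase read at 24 h p.i. and expressed as % of ethanol-treated sh-Fluc. Mean ± SD of three independent experiments.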
# West Nile virus [2] = assay: Antiviral activity against West Nile virus infected in CyPA-deficient human Huh7.5 cells assessed as decrease in viral replication at 8 uM after 24 hrs by luciferase reporter gene assay; format: functional; settings: Huh-7, 24 h; how it was run: as §1
# West Nile virus [3] = assay: Antiviral activity against West Nile virus infected in human Huh7.5 cells assessed as decrease in viral replication at 8 uM after 24 hrs by luciferase reporter gene assay; format: functional; settings: Huh-7, 24 h; how it was run: as §1
# West Nile virus [4] = assay: Antiviral activity against West Nile virus infected in african green monkey Vero cells assessed as decrease in viral RNA synthesis after 24 hrs by luciferase reporter gene assay; format: functional, organism-based
# How it was run: (§2)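 Stable Rluc-Neo-Rep replicon-bearing Vero cells (DENV-1 or WNV; kept in DMEM/10% FBS with 1 mg/ml G418, 37°C, 5% CO₂) treated with Cs at ≤8 μM. Read-out is replicon Renilla luciferase, and 50% effective concentration is taken from the dose response.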
# dengue virus type 1 [5] = assay: Antiviral activity against Dengue virus 1 infected in african green monkey Vero cells assessed as decrease in viral RNA synthesis after 24 hrs by luciferase reporter gene assay; format: functional, organism-based; how it was run: as §2
# West Nile virus [6] = assay: Antiviral activity against West Nile virus infected in human Huh7.5 cells assessed as decrease in viral RNA synthesis at 8 uM after => 20 hrs by luciferase reporter gene assay; format: functional; settings: Huh-7, 20 h
# How it was run: (§3)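 Rluc2A-Rep replicon RNA (10 μg; WNV or DENV-1) electroporated into Huh-7.5 cells, seeded at 4 × 10⁵/well, then treated at once with 8 μM Cs or 1% ethanol. Cells washed with cold PBS and lysed at time points, and lysates frozen at −80°C. Luciferase read on 20 μl lysate. Early signal (1–10 h p.t.) reflects translation and later signal (>10 h) reflects RNA replication.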
# dengue virus type 1 [7] = assay: Antiviral activity against Dengue virus 1 infected in human Huh7.5 cells assessed as decrease in viral RNA synthesis at 8 uM after => 20 hrs by luciferase reporter gene assay; format: functional; settings: Huh-7, 20 h; how it was run: as §3
# Yellow fever virus = assay: microbe, parasite or virus in culture; format: functional; settings: Huh-7, 20 h
compound,measurement,setting,value
C/C=C/C[C@@H](C)[C@@H](O)[C@H]1C(=O)N[C@@H](CC)C(=O)N(C)CC(=O)N(C)[C@@H](CC(C)C)C(=O)N[C@@H](C(C)C)C(=O)N(C)[C@@H](CC(C)C)C(=O)N[C@@H](C)C(=O)N[C@H](C)C(=O)N(C)[C@@H](CC(C)C)C(=O)N(C)[C@@H](CC(C)C)C(=O)N(C)[C@@H](C(C)C)C(=O)N1C [CYCLOSPORINE],inhibition at 4 µM,West Nile virus [1],10%
same,inhibition at 8 µM,West Nile virus [2],2%
same,inhibition at 8 µM,West Nile virus [3],4%
same,IC50,West Nile virus [4],8 µM
same,IC50,dengue virus type 1 [5],≤ 0.5 µM
same,inhibition at 8 µM,West Nile virus [6],≥ 70%
same,inhibition at 8 µM,dengue virus type 1 [7],≥ 70%
same,inhibition at 8 µM,Yellow fever virus,≥ 70%
